What was measured:
[1] = target: T1, Mitogen-activated protein kinase 14 (Homo sapiens, UniProt Q16539); assay: Inhibition of human p38alpha using biotinylated ATF2 as substrate at 60 uM preincubated for 1 hr measured after 1 hr by FRET assay
[2] = target: T1, Mitogen-activated protein kinase 14
Blood = assay: Inhibition of LPS-induced TNFalpha release in human whole blood after 24 hrs by ELISA; assay type: functional, tissue-based
[3] = Metabolic stability in rat liver microsomes assessed as compound turnover at 5 uM after 30 mins in presence of NADPH; assay type: ADME, Microsome; conditions: read-out: Drug metabolism
How it was run: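 5 µM test compound incubated with rat or human hepatic microsomes (1 mg/mL) plus NADPH for 30 min at 37 °C; result given as % turnover.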

[4] = Metabolic stability in human liver microsomes assessed as compound turnover at 5 uM after 30 mins in presence of NADPH; assay type: ADME, Microsome; conditions: read-out: Drug metabolism
Liver microsomes = assay: Metabolic stability in human liver microsomes assessed as compound turnover at 5 uM after 30 mins in absence of NADPH; assay type: ADME, Microsome; conditions: 0.5 h
[5] = Apparent passive permeability from apical to basolateral side of the human Caco2 cells at 12.5 uM; assay type: ADME, cell-based; conditions: Caco-2
How it was run: (§1)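 Passive permeability across Caco-2 monolayer measured with 12.5 µM test compound in both directions (apical-to-basal and basal-to-apical); Papp reported in 10^-6 cm/s.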

[6] = Apparent passive permeability from basolateral to apical side of the human Caco2 cells at 12.5 uM; assay type: ADME, cell-based; conditions: Caco-2; how it was run: as §1
CHO [7] = assay: Cytotoxicity against CHO cells; assay type: cell-based; conditions: Cricetulus griseus
[8] = Half life in rat at 1 mg/kg, iv; assay type: ADME, organism-based; design: dose 1 mg/kg, route intravenous; conditions: in vivo
[9] = Cmax in rat at 1 mg/kg, iv; assay type: ADME, organism-based; design: dose 1 mg/kg, route intravenous; conditions: in vivo
[10] = Clearance in rat at 1 mg/kg, iv; assay type: ADME, organism-based; design: dose 1 mg/kg, route intravenous; conditions: in vivo
[11] = AUC (0 to infinity) in rat at 1 mg/kg, iv; assay type: ADME, organism-based; design: time infinity, dose 1 mg/kg, route intravenous; conditions: plasma
[12] = Volume of distribution at steady state in rat at 1 mg/kg, iv; assay type: ADME, organism-based; design: dose 1 mg/kg, route intravenous; conditions: in vivo, read-out: Vdss
[13] = Mean residence time in rat at 1 mg/kg, iv; assay type: ADME, organism-based; design: dose 1 mg/kg, route intravenous; conditions: in vivo
[14] = Cmax in rat at 10 mg/kg, po; assay type: ADME, organism-based; design: dose 10 mg/kg, route oral; conditions: in vivo
[15] = AUC (0 to infinity) in rat at 10 mg/kg, po; assay type: ADME, organism-based; design: time infinity, dose 10 mg/kg, route oral; conditions: plasma
[16] = Oral bioavailability in rat at 10 mg/kg; assay type: ADME, organism-based; conditions: in vivo
CHO [17] = assay: Cytotoxicity against CHO cells at 200 uM; assay type: cell-based, Cricetulus griseus; conditions: chinese hamster

T1 sequence (Q16539 whole entry): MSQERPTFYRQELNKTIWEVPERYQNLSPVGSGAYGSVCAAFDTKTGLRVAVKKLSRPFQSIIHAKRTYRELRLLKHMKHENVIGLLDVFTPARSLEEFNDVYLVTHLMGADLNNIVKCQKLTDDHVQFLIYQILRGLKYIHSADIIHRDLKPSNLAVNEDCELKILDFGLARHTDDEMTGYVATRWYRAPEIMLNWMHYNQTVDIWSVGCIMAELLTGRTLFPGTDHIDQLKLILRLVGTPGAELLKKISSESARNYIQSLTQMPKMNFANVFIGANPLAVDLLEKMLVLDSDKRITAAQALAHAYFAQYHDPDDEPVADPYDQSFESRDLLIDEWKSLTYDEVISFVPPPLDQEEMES

SMILES: Cc1ccc2c(N)n[nH]c2c1-c1ccc2c(c1)NC(=O)C21CCOCC1
- inhibition [1]: 60%

SMILES: Cc1ccc(-c2nnc(C3CC3)[nH]2)cc1-c1ccc2c(c1)NC(=O)C21CCCC1
- IC50 [2]: 135 nM

SMILES: Cc1ccc2c(NC3CC3)noc2c1-c1ccc2c(c1)NC(=O)C21CCOCC1
- IC50 (Blood): 8.4 nM
- metabolised at 0.5 h, 5 µM [3]: 18%
- metabolised at 0.5 h, 5 µM [4]: 26%
- Stability (Liver microsomes): Stable
- Papp A→B at 12.5 µM [5]: 26 ×10⁻⁶ cm/s
- Papp B→A at 12.5 µM [6]: 16 ×10⁻⁶ cm/s
- IC50 (CHO [7]): 49000 nM
- half-life [8]: 2.9 h
- Cmax [9]: 1480 ng/mL
- clearance [10]: 3.2 mL/min/kg
- AUC(0-inf) [11]: 5270 ng·h/mL
- Vd [12]: 0.8 L/kg
- MRT [13]: 4.6 h
- Cmax [14]: 479 ng/mL
- AUC(0-inf) [15]: 3370 ng·h/mL
- bioavailability [16]: 6%
- IC50 [2]: 0.16 nM

SMILES: Cc1ccc2c(NC3CC3)noc2c1-c1ccc2c(c1)NC(=O)C2(C)C
- IC50 (Blood): 50 nM

SMILES: O=C1Nc2cc(-c3cccc4c(NC5CC5)noc34)ccc2C12CCCC2
- IC50 (Blood): 1260 nM
- IC50 [2]: 38 nM

SMILES: Cc1ccn2c(N)nnc2c1-c1ccc2c(c1)NC(=O)C21CCCC1
- IC50 (Blood): 2110 nM
- IC50 [2]: 34 nM

SMILES: Cc1nnc(-c2ccc(C)c(-c3ccc4c(c3)NC(=O)C4(C)C)c2)[nH]1
- IC50 [2]: 87 nM

SMILES: Cc1ccc2c(NC3CC3)noc2c1-c1ccc2c(c1)NC(=O)C21CCC(F)(F)CC1
- IC50 (Blood): 10.7 nM
- metabolised at 0.5 h, 5 µM [3]: 25%
- metabolised at 0.5 h, 5 µM [4]: 32%
- Stability (Liver microsomes): Stable
- Papp A→B at 12.5 µM [5]: 10 ×10⁻⁶ cm/s
- Papp B→A at 12.5 µM [6]: 4 ×10⁻⁶ cm/s
- Activity (CHO [17]): 56%

SMILES: Cc1nnc(-c2ccc(C)c(-c3ccc4c(c3)NC(=O)C43CCC3)c2)[nH]1
- IC50 (Blood): 624 nM

SMILES: Cc1ccc2c(N)noc2c1-c1ccc2c(c1)NC(=O)C2(C)C
- IC50 (Blood): 731 nM

SMILES: Cc1nnc(-c2ccc(C)c(-c3ccc4c(c3)NC(=O)C43CCC(F)(F)CC3)c2)[nH]1
- IC50 (Blood): 98 nM
- metabolised at 0.5 h, 5 µM [3]: 5%
- metabolised at 0.5 h, 5 µM [4]: < 5%
- Stability (Liver microsomes): Stable
- IC50 (CHO [7]): 20000 nM
